Yeast superoxide: yeast age-related superoxide inhibition as caloric restriction mimetic | hit rate 0.18% among 330,000 | S. cerevisiae aged cells, superoxide DHE fluorescence; active compounds read low | superoxide response (% of plate mean), % at 10 µM;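 active = superoxide response under a set limit, about three screen SD below normal, cut at about 65% in these data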;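 also: yeast aged for seven days with compound at 30 °C before DHE staining; 100% = average MFI of all compound-treated wells on the plate with controls excluded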
UCH37 DUB inh: human UCH37 deubiquitinating enzyme inhibition. hit rate 0.33% among 330,000. Q9Y5K5. purified proteasome/UCH37, Ub-AMC cleavage fluorescence. AID 588478. inhibition, % (concentration not given with the values);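 active = mean inhibition over replicate wells above about 20%, limit read from the data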;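 also: 0% = compound-free wells with enzyme and 100% = wells lacking proteasome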
Target sequence (Q9Y5K5 whole entry, looked up): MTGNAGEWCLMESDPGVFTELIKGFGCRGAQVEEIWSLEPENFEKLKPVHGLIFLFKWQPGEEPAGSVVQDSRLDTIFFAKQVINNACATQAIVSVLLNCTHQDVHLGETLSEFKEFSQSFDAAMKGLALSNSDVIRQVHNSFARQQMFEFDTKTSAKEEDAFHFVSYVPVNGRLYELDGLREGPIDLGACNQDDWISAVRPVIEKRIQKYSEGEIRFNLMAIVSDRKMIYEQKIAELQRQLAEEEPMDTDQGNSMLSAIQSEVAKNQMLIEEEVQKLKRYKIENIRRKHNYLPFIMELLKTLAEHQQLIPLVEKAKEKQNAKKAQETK
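Test system – human UCH37 enzyme supplied as purified proteasome complex · Incubation – 30 min preincubation with enzyme, 25 min cleavage at room temperature · Detection – AMC fluorescence from Ub-AMC cleavage, excitation 355 nm, emission 460 nm · Benchmarks – no-proteasome wells (full inhibition) and compound-free wells (no inhibition)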
MIN6 prolif: induces beta-cell replication in MIN6 cells. proliferation, % at 10 µM. hit rate 0.29% among 330,000. AID 2380. MIN6 cells proliferation, ATPlite luminescence, 48 h; cells starved in 0.2% serum; 100% = growth in 10% serum;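 active = compounds whose signal lies at least 3.5 SD above the mean of all wells on their plate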;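 also: 0% = DMSO-treated cells in low-serum medium and 100% = 10% serum control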
Rev-erbA mod: modulators of human Rev-erb alpha DNA binding; P20393; Rev-erbα–FITC-DNA binding, fluorescence polarization, 90 min; hit rate 0.79% among 370,000; activity, % at 10 µM; AID 1259318;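 active = activity above about 14%, limit read from the data; passing the limit was not always enough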;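 also: 0% = DMSO wells with 35 nM protein and 100% = DMSO wells with 750 nM protein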
PG9 Ab binder: binds the HIV-1 gp120 antibody PG9; TR-FRET gp120-PG9 antibody binding; inhibition, % at 6.7 µM; hit rate 0.43% among 360,000; AID 624416; in the data active = inhibition above about 8.5%
Rce1 inhib: blocks yeast Ras-converting enzyme; yeast membranes, quenched prenylated peptide cleavage fluorescence; calls only; hit rate 0.27% among 290,000;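 active = fall in fluorescence gain of 50% or more versus controls, with final raw signal at or below 3038400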;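 also: plate controls were neutral control wells for no effect and wells lacking membranes for full effect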
PG9 bind confirm: confirmation of small molecules binding HIV-1 gp120 antibody PG9; inhibition, % at 6.7 µM; AID 651571; TR-FRET PG9 antibody binding, biochemical; hit rate 90% among 1,500; shares compounds with PG9 Ab binder; in the data active = inhibition above about 9%
PGV04 Ab binding: binds control antibody PGV04 in PG9 binder counter-screen; AID 651604; hit rate 95% among 1,500; TR-FRET PGV04 antibody-gp120 binding, biochemical; shares compounds with PG9 Ab binder; inhibition, % at 6.7 µM; in the data active = inhibition above about 9.5%
NR1D1 mod conf: confirmation of modulators of human Rev-erb alpha DNA binding | shares compounds with Rev-erbA mod | hit rate 61% among 3,000 | activation, % at 25 µM | Rev-erb alpha FITC-DNA binding, fluorescence polarization, 90 min;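 active = activation at or above a set limit, or at least 3 SD above the negative control mean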;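 also: 0% = 35 nM protein with DMSO and 100% = 750 nM protein high control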
RORg counter: affects RORgamma DNA binding in a Rev-erb alpha counter-screen | shares compounds with Rev-erbA mod | IC50, µM | purified RORgamma protein-FITC-DNA binding, fluorescence polarization | hit rate 8% among 910;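 active = Compounds whose fitted half-maximal concentration for disrupting protein-DNA binding is below 10 micromolar; the record names Rev-erb in its text, so the target is in doubt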
Active calls of the source: *; i = inactive; . = not tested or not shown. Shown are actives, neighbours in structure and some others; about 1.9% of the full set was active somewhere.

SMILES	Yeast superoxide	UCH37 DUB inh	MIN6 prolif	Rev-erbA mod	PG9 Ab binder	Rce1 inhib	PG9 bind confirm	PGV04 Ab binding	NR1D1 mod conf	others
COc1cccc(N2CCN(C(=O)CC(NC(=O)c3ccccc3)c3ccccc3)CC2)c1 (stereo not given)	96	-3	-4	0	-1	.	.	.	.
Cc1ccc2[nH]c(=O)c(COC(=O)c3cccs3)cc2c1	83	-40	0	33*	18*	i	50*	66*	21*
CCOc1ccc(C(=O)Nc2nc(C)c(C(=O)OC)s2)cc1	90	2	-4	50*	12*	i	38*	71*	81*	RORg counter=i
Cc1cccc(C)c1NC(=O)CSc1nc(C)c(CC(=O)c2ccc(Br)cc2)c(C)c1C#N	122	-2	-7	141*	26*	i	53*	70*	78*
Cc1nc(SCC(=O)N(C)Cc2ccco2)c2c(C)c(C)sc2n1	110	3	1	-1	0	i	.	.	.
Cc1ccccc1NS(=O)(=O)c1cc(C(=O)NCc2ccncc2)ccc1Cl	109	4	0	3	-1	i	.	.	.
O=c1c2cc3c(cc2[nH]c(=S)n1C1CCN(Cc2ccccc2)CC1)OCO3	111	4	-2	15*	0	i	.	.	6
Cc1ccc(-n2nnnc2SCC(=O)c2ccc3c(c2)NC(=O)CO3)c(C)c1	87	0	-2	25*	13*	i	11*	30*	24*
C/C(=N\NC(=O)c1ccccc1O)C1C(=O)c2ccccc2C1=O	74	.	-4	0	-4	i	.	.	.
O=C(NCC1CCCO1)c1cc(-c2ccccc2)nc2ccc(Br)cc12 (stereo not given)	98	-2	6	33*	15*	i	19*	25*	26*
S=c1[nH]nc(CN2CCCC2)n1Cc1ccccc1	91	2	-3	-2	3	i	.	.	.
Oc1ccccc1C=Nn1cnn(Cc2ccccc2Cl)c1=S	.	0	.	.	.	.	.	.	.
Cc1nc(SCc2ccc(O)c([N+](=O)[O-])c2)n[nH]1	113	.	-2	3	-2	i	.	.	.
CC(=NNC(=O)COc1ccccc1)c1ccc(O)cc1	.	-1	.	.	.	.	.	.	.
CCN(CC)S(=O)(=O)c1ccc(C(=O)Nc2ccc(C(F)(F)F)n(C)c2=O)cc1	128	-65	-1	4	0	i	.	.	.
O=C(COC(=O)c1cccnc1SCC(=O)NCc1ccccc1)NCc1ccccc1	123	2	-4	53*	32*	i	37*	53*	52*	RORg counter=>40
CC(C)c1ccc(NC(=O)C2=CC=CN3CCS(=O)(=O)N=C23)cc1	.	2	-3	1	-1	.	.	.	.
Cc1[nH]n(-c2ccccc2)c(=O)c1C(c1ccc(O)c([N+](=O)[O-])c1)c1c(C)[nH]n(-c2ccccc2)c1=O	97	7	-2	1	-4	i	.	.	.
C=CCn1c(SCC(=O)NC(=O)NCc2ccco2)nc2sc(C)c(C)c2c1=O	104	1	-2	51*	23*	i	28*	41*	41*
CCOc1ccc(C(=O)OCC(=O)Nc2cc(C)on2)cc1OCC	104	2	3	58*	22*	i	4	16*	31*
Cc1sc2ncnc(NN=Cc3ccc(O)cc3)c2c1C	.	8	.	.	.	.	.	.	.
CN(CC(=O)Nc1ccc(Cl)cc1)S(=O)(=O)c1ccc2c(c1)n(C)c(=O)c(=O)n2C	94	-5	2	63*	0	i	.	.	43*	RORg counter=>40

High-throughput results deposited in PubChem by several laboratories.
